Calls of active or inactive are those of the source.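 How the source made its calls: active means mean cAMP rise at 10 µM above half of the positive control's rise; inactive means the rest.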
System: human washed platelets, cAMP competitive ELISA, 5 min
Experiment: cAMP induction in washed human platelets – cell-based, competitive ELISA, PGE1 reference, single compound, counter-screen for platelet activation inhibitor project, confirmation (AID 2646)
Conditions: at 10 µM; hits give high values
Outline: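 Test system: washed human donor platelets; benchmarks: PGE1 1 µM high, DMSO 0.3% neutral; signal: competitive cAMP ELISA of platelet lysates, optical density; doses: 10 µM compound, single concentration; medium: lysis in 0.1 M HCl with 0.5% Triton X-100; timing: 5 min platelet exposure to compound or control; replication: duplicate samples per compound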

CCCC(=O)Nc1cccc(NC(=O)c2ccccc2Br)c1
cAMP elevation, % of PGE1: 43.9% (inactive)

From PubChem BioAssay AID2646 (Broad Institute, 2010)
